Laboratory results as given in ChEMBL document CHEMBL4477254, “Synthesis and biological evaluation of some novel triazole hybrids of curcumin mimics and their selective anticancer activity against breast and prostate cancer cell lines” (Bioorg Med Chem Lett, 2016).
In brackets after ≈: the same amount, converted by molar mass.

Experiments:
[1] = test system: MCF7; test: Induction of mitochondrial membrane depolarization in human MCF7 cells at 10 uM after 24 hrs by JC-1 staining based flow cytometry (reference value: 11%); assay type: functional
[2] = test system: PC-3; test: Induction of mitochondrial membrane depolarization in human PC3 cells at 3 uM after 24 hrs by JC-1 staining based flow cytometry (reference value: 4.51%); assay type: functional
[3] = test system: MDA-MB-231; test: Potency index, ratio of curcumin IC50 to compound IC50 in human MDA-MB-231 cells; assay type: functional
Method in brief: (§1)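 IC50 came from an MTT viability assay after 24 h compound exposure, with curcumin run as the standard. Values are mean ± SE of three independent experiments. The index is the curcumin IC50 divided by the compound IC50 in the same cell line.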

[4] = test system: MCF7; test: Cytotoxicity against human MCF7 cells assessed as decrease in cell viability after 24 hrs by MTT assay; assay type: functional, cell-based; conditions: MCF7, 24 h
Method in brief: (§2)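 Cell viability by MTT after 24 h compound exposure; curcumin as standard. IC50 in µM from three independent experiments, expressed as mean ± SE.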

[5] = test system: PC-3; test: Potency index, ratio of curcumin IC50 to compound IC50 in human PC3 cells; assay type: functional; method in brief: as §1
[6] = test system: DU-145; test: Cytotoxicity against human DU145 cells assessed as decrease in cell viability after 24 hrs by MTT assay; assay type: functional, cell-based; conditions: DU-145, 24 h; method in brief: as §2
[7] = test system: MDA-MB-231; test: Cytotoxicity against human MDA-MB-231 cells assessed as decrease in cell viability after 24 hrs by MTT assay; assay type: functional, cell-based; conditions: MDA-MB-231, 24 h; method in brief: as §2
[8] = test system: 4T1; test: Cytotoxicity against mouse 4T1 cells assessed as decrease in cell viability after 24 hrs by MTT assay; assay type: functional, cell-based; conditions: 4T1, 24 h; method in brief: as §2
[9] = test system: PC-3; test: Cytotoxicity against human PC3 cells assessed as decrease in cell viability after 24 hrs by MTT assay; assay type: functional, cell-based; conditions: PC-3, 24 h; method in brief: as §2
[10] = test system: DU-145; test: Potency index, ratio of curcumin IC50 to compound IC50 in human DU145 cells; assay type: functional; method in brief: as §1
[11] = test system: HEK293; test: Cytotoxicity against human HEK293 cells assessed as decrease in cell viability after 24 hrs by MTT assay; assay type: cell-based; conditions: HEK293, 24 h; method in brief: as §2
[12] = test system: 4T1; test: Potency index, ratio of curcumin IC50 to compound IC50 in mouse 4T1 cells; assay type: functional; method in brief: as §1
[13] = Elimination rate constant in liver microsomes (unknown origin) assessed as compound remaining measured up to 60 mins by UPLC analysis; assay type: ADME, Microsome
[14] = Drug metabolism in liver microsomes (unknown origin) assessed as compound remaining after 5 mins in presence of NADPH by UPLC analysis; assay type: ADME, Microsome; conditions: read-out: Drug metabolism
Method in brief: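 Microsomal metabolic stability; percentage of compound remaining intact measured after 5 min incubation in presence of microsomes.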

[15] = Solubility of the compound in distilled water after 24 hrs by HPLC based shake flask method; assay type: physicochemical
[16] = Intrinsic hepatic clearance in liver microsomes (unknown origin) assessed per mg of protein in presence of NADPH by UPLC analysis; assay type: ADME, Microsome; conditions: read-out: CLH (converted)
[17] = Half life in liver microsomes (unknown origin) in presence of NADPH by UPLC analysis; assay type: ADME, Microsome
[18] = Intrinsic clearance in liver microsomes (unknown origin) assessed per mg of protein in presence of NADPH by UPLC analysis; assay type: ADME, Microsome

Compound | Activity [1] [%] | Activity [2] [%] | Ratio IC50 [3] | IC50 [4] [µM] | Ratio IC50 [5] | IC50 [6] [µM] | IC50 [7] [µM] | IC50 [8] [µM] | IC50 [9] [µM] | Ratio IC50 [10] | IC50 [11] [µM] | Ratio IC50 [12] | k el at 1 h [13] [s⁻¹] | remaining at 5 min [14] [%] | solubility thermodynamic at 24 h [15] [µg/mL] | CLint scaled [16] [L/h/kg] | half-life [17] [min] | CLint [18] [µL/min/mg]
N#CC(C#N)=NNc1cccc(Cl)c1 [CARBONYL CYANIDE M-CHLOROPHENYLHYDRAZONE] | 86.65 | 35.82 |  |  |  |  |  |  |  |  |  |  |  |  |  |  |  | 
O=C1/C(=C/c2ccccc2F)CN(Cc2cn(Cc3ccccc3F)nn2)C/C1=C\c1ccccc1F |  |  | <=8.3 | 6 | <=5.7 | 10.6 | 16 | 6.5 | 19.7 | ≤ 9.5 | 41.2 | <=9.3 |  |  |  |  |  | 
O=c1[nH]cc(F)c(=O)[nH]1 [FLUOROURACIL] |  |  |  |  |  | 24.2 | 19 | 23 | 13.3 |  | 40 |  |  |  |  |  |  | 
O=C1/C(=C/c2ccccc2F)CN(C(=S)SCc2cn(Cc3ccc(F)cc3)nn2)C/C1=C\c1ccccc1F |  |  | <=8.3 | 56.9 |  | 35.7 | 58.8 | 9.9 | > 80 |  | 51.3 | <=9.3 |  |  |  |  |  | 
COc1ccc(/C=C2\CN(Cc3cn(Cc4cccc(Cl)c4)nn3)C/C(=C\c3ccc(OC)cc3)C2=O)cc1 |  |  |  | 99 | <=5.7 | 15.4 | 98 | 56.6 | 32.5 | ≤ 9.5 | > 100 |  |  |  |  |  |  | 
COc1cccc2c1C(=O)c1c(O)c3c(c(O)c1C2=O)C[C@@](O)(C(=O)CO)C[C@@H]3O[C@H]1C[C@H](N)[C@H](O)[C@H](C)O1 [DOXORUBICIN] |  |  |  |  |  | 1.6 | 1.6 | 0.99 |  |  | 7.2 |  |  |  |  |  |  | 
O=C1/C(=C/c2ccccc2F)CN(C(=S)SCc2cn(Cc3ccccc3F)nn2)C/C1=C\c1ccccc1F |  |  | <=8.3 | 51.6 |  | > 80 | 57.6 | 30.7 | > 80 |  |  | <=9.3 |  |  |  |  |  | 
COc1ccc(/C=C2\CN(Cc3cn(Cc4ccccc4Cl)nn3)C/C(=C\c3ccc(OC)cc3)C2=O)cc1 |  |  |  | > 100 | <=5.7 | 17.8 | > 100 | 11.4 | 36.3 | ≤ 9.5 |  | <=9.3 |  |  |  |  |  | 
Cc1ccc(/C=C2\CN(Cc3cn(Cc4cccc(Cl)c4)nn3)C/C(=C\c3ccc(C)cc3)C2=O)cc1 |  |  | <=8.3 | 10 | <=5.7 | 33.1 | 9 | 29.3 | 29.3 | ≤ 9.5 | 73.5 | <=9.3 |  |  |  |  |  | 
Cc1ccc(/C=C2\CN(Cc3cn(Cc4ccc(F)cc4)nn3)C/C(=C\c3ccc(C)cc3)C2=O)cc1 |  |  | <=8.3 | 29 |  | 49.7 | 26.8 | 57.2 | 65.6 |  |  |  |  |  |  |  |  | 
COc1ccc(/C=C2\CN(Cc3cn(Cc4ccccc4F)nn3)C/C(=C\c3ccc(OC)cc3)C2=O)cc1 |  |  | <=8.3 | ≥ 100 |  | 32.6 | 67.2 | 39.4 | 39.9 | ≤ 9.5 | > 100 | <=9.3 |  |  |  |  |  | 
Cc1ccc(/C=C2\CN(C(=S)SCc3cn(Cc4ccc(F)cc4)nn3)C/C(=C\c3ccc(C)cc3)C2=O)cc1 |  |  | <=8.3 | 81.6 |  | 38.8 | 45.6 | 29.3 | 45.5 | ≤ 9.5 |  | <=9.3 |  |  |  |  |  | 
O=C1/C(=C/c2ccccc2F)CN(Cc2cn(Cc3cccc(Cl)c3)nn2)C/C1=C\c1ccccc1F |  |  | <=8.3 | 12 | <=5.7 | 4.3 | 12 | 6.1 | 6.8 | ≤ 9.5 | 33.1 | <=9.3 |  |  |  |  |  | 
O=C1/C(=C/c2ccccc2F)CN(C(=S)SCc2cn(Cc3ccccc3Cl)nn2)C/C1=C\c1ccccc1F |  |  |  | 78.7 |  | 46.3 | 100 | 43.6 | > 80 |  |  | <=9.3 |  |  |  |  |  | 
Cc1ccc(/C=C2\CN(Cc3cn(Cc4ccccc4Cl)nn3)C/C(=C\c3ccc(C)cc3)C2=O)cc1 |  |  | <=8.3 | 66.7 | <=5.7 | 10.5 | 29 | 23.2 | 8.9 | ≤ 9.5 | 91.5 | <=9.3 |  |  |  |  |  | 
O=C1/C(=C/c2ccccc2F)CN(C(=S)SCc2cn(Cc3cccc(Cl)c3)nn2)C/C1=C\c1ccccc1F |  |  |  | > 100 |  | > 80 | > 100 | > 100 | 80 |  |  |  |  |  |  |  |  | 
COc1ccc(/C=C2\CN(C(=S)SCc3cn(Cc4ccccc4F)nn3)C/C(=C\c3ccc(OC)cc3)C2=O)cc1 |  |  |  | 79.4 | <=5.7 | 54.5 | > 100 | 49.9 | 31.5 |  |  |  |  |  |  |  |  | 
COC(=O)Nc1nc2cc(C(=O)c3cccs3)ccc2[nH]1 [NOCODAZOLE] |  |  |  | 0.42 |  | 2.2 | 1.1 | 1.3 | 2.5 |  | 5.1 |  |  |  |  |  |  | 
COc1cc(/C=C/C(=O)CC(=O)/C=C/c2ccc(O)c(OC)c2)ccc1O [CURCUMIN] |  |  |  | 83.1 |  | 41 | 75.3 | 49.4 | 39 |  | 94.1 |  | 0.00085 | 45 | 0.06 (≈ 0.163 µM) | 182 | 13.7 | 101
COc1ccc(/C=C2\CN(C(=S)SCc3cn(Cc4ccc(F)cc4)nn3)C/C(=C\c3ccc(OC)cc3)C2=O)cc1 |  |  |  | > 100 |  | 74.6 | > 100 | > 100 | 45.6 |  |  |  |  |  |  |  |  | 
COc1ccc(/C=C2\CN(C(=S)SCc3cn(Cc4ccccc4Cl)nn3)C/C(=C\c3ccc(OC)cc3)C2=O)cc1 |  |  |  | > 100 |  | > 80 | > 100 | > 100 | 60.1 |  |  |  |  |  |  |  |  | 
Cc1ccc(/C=C2\CN(C(=S)SCc3cn(Cc4cccc(Cl)c4)nn3)C/C(=C\c3ccc(C)cc3)C2=O)cc1 |  |  |  | > 100 |  | > 80 | 83 | 53.4 | > 80 |  |  |  |  |  |  |  |  | 
COc1ccc(/C=C2\CN(Cc3cn(Cc4ccc(F)cc4)nn3)C/C(=C\c3ccc(OC)cc3)C2=O)cc1 |  |  | <=8.3 | > 100 |  | 59.4 | 70.7 | 49.3 | 67.5 |  |  | <=9.3 |  |  |  |  |  | 
Cc1ccc(/C=C2\CN(C(=S)SCc3cn(Cc4ccccc4F)nn3)C/C(=C\c3ccc(C)cc3)C2=O)cc1 |  |  |  | > 100 |  | 80 | 91.5 | 28.4 | > 80 |  |  | <=9.3 |  |  |  |  |  | 
Cc1ccc(/C=C2\CN(C(=S)SCc3cn(Cc4ccccc4Cl)nn3)C/C(=C\c3ccc(C)cc3)C2=O)cc1 |  |  |  | > 100 |  | > 80 | 93.2 | 49.3 | > 80 |  |  | <=9.3 |  |  |  |  |  | 
O=C1/C(=C/c2ccccc2F)CN(Cc2cn(Cc3ccccc3Cl)nn2)C/C1=C\c1ccccc1F |  |  | <=8.3 | 10 | <=5.7 | 7.5 | 16.5 | 5.3 | 7.1 | ≤ 9.5 | 33.2 | <=9.3 |  |  |  |  |  | 
COc1ccc(/C=C2\CN(C(=S)SCc3cn(Cc4cccc(Cl)c4)nn3)C/C(=C\c3ccc(OC)cc3)C2=O)cc1 |  |  | <=8.3 | 32 |  | > 80 | 32 | 69.7 | > 80 |  | > 100 |  |  |  |  |  |  | 
